The target of one test is Acetylcholinesterase (Homo sapiens, UniProt P22303). Briefly: Inhibition constant against human Acetylcholinesterase (hAcChE) using acetylthiocholine (AcTCh) as substrate.
Test [1] concerns the target T1, Liver carboxylesterase 1 (Homo sapiens, UniProt P23141).
T1 sequence (P23141 whole entry): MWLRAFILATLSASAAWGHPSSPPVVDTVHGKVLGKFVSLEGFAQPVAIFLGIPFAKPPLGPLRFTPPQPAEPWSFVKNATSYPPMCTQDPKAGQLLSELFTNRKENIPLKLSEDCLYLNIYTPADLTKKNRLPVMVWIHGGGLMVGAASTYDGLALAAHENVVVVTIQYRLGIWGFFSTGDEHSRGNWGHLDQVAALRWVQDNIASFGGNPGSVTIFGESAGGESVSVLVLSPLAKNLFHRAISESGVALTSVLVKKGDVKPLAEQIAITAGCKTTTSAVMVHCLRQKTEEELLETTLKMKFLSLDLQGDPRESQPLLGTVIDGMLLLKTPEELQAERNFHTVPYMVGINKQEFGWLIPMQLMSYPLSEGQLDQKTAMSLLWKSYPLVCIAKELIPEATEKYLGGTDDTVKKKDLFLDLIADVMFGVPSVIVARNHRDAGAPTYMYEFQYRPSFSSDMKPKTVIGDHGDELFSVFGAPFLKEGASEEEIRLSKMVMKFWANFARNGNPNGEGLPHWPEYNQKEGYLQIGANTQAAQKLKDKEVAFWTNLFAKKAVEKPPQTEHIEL
Put plainly: Inhibition constant against human liver carboxylesterase 1 (hCE1) using nitrophenyl acetate (o-NPA) as substrate.

In the next test the target is Cholinesterase (Homo sapiens, UniProt P06276). Put plainly: Inhibition constant against human Butyrylcholinesterase (hBuChE) using butyrylthiocholine (BuTCh) as substrate.
Chain of Cholinesterase (P06276 whole entry): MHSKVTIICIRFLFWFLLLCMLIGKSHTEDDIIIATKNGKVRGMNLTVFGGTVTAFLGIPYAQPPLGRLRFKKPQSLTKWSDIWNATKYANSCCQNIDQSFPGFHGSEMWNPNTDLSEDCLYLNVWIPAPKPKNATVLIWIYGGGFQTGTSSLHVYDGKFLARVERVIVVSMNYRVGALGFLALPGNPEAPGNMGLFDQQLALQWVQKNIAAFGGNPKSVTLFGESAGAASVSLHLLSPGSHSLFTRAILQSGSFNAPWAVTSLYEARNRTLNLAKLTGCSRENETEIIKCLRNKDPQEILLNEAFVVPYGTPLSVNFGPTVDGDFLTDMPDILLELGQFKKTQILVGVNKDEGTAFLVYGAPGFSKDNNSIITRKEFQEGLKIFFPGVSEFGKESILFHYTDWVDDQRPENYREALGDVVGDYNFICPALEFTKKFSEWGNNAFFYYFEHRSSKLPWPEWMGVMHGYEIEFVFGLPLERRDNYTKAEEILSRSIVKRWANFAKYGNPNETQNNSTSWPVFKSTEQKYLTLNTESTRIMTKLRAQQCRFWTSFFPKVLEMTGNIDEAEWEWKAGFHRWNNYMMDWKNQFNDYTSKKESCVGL
In another test the target is T2, Cocaine esterase (Homo sapiens, UniProt O00748).
T2 sequence (O00748 whole entry): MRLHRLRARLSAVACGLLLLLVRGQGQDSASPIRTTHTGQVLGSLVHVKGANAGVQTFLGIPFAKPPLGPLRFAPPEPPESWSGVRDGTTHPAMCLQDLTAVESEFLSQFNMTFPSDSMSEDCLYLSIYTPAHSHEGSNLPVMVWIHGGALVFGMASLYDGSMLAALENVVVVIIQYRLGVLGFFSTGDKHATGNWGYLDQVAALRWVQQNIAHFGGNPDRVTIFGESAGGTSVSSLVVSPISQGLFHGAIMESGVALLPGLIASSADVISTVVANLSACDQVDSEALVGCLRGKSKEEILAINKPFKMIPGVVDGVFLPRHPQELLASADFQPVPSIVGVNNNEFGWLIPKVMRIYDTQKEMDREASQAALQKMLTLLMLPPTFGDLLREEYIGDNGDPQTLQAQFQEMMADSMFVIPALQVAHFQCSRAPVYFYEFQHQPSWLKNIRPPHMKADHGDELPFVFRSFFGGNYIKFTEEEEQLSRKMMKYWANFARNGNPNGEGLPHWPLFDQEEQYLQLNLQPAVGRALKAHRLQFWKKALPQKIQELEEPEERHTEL
Briefly: Inhibition constant against human intestinal carboxylesterase 2 (hiCE) using nitrophenyl acetate (o-NPA) as substrate.

Test [2] concerns the target T3, Liver carboxylesterase 1 (Oryctolagus cuniculus, UniProt P12337).
T3 sequence (P12337 whole entry): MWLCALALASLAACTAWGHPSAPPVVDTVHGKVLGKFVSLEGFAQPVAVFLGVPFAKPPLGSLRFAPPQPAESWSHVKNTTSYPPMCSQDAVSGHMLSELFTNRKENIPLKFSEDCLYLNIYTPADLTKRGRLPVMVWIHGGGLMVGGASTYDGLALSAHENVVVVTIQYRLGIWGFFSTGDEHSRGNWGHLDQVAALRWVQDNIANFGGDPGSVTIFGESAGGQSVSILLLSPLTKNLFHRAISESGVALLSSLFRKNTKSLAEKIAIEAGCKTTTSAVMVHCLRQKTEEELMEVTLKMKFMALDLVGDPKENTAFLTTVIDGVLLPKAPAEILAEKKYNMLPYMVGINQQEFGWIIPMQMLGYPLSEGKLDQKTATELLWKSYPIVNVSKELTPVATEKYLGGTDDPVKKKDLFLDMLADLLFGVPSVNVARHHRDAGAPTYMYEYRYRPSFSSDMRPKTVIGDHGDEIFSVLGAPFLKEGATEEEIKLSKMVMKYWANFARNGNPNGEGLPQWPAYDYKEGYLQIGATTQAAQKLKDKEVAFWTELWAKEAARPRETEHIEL
Briefly: Inhibition constant against rabbit liver carboxylesterase (rCE) using nitrophenyl acetate (o-NPA) as substrate. A digest of the protocol:
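Pure rCE prepared per earlier work. Spectrophotometric multiwell assay with 3mM o-NPA. Inhibitor and substrate were dispensed first, then enzyme was added. A420 was read every 15 s for 5 min and compared with no-inhibitor wells. Inhibitor range started at 1 pM. Duplicates, with 50 µM BNPP and DMSO/no-enzyme controls. Ki came from a partially competitive inhibition equation fit.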

What is called Ki is the dissociation constant of the complex between target and ligand, obtained from inhibition or displacement. High values mean weaker binding, low ones tighter binding.

Chain of Acetylcholinesterase (P22303 whole entry): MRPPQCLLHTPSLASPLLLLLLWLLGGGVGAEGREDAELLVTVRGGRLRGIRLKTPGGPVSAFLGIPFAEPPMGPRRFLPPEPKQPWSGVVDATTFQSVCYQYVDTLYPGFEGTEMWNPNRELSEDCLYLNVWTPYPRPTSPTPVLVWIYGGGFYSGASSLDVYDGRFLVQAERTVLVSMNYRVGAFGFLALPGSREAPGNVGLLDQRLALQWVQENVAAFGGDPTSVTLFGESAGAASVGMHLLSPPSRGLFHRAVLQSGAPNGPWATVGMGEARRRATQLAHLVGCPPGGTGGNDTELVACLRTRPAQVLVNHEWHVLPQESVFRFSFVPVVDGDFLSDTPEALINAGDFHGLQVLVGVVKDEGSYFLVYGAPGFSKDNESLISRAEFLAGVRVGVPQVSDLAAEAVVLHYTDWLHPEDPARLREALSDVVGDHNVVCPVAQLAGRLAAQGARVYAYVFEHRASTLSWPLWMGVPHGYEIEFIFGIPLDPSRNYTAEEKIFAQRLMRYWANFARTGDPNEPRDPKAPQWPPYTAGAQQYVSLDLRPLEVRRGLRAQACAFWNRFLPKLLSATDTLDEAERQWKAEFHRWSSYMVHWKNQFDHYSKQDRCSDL

`CC1CCCC(=O)C1=O` (centres undefined): the Ki at Acetylcholinesterase, at Liver carboxylesterase 1 [1], at Cholinesterase, at Cocaine esterase and at Liver carboxylesterase 1 [2] was greater than 100 µM in each case.

Take `CC1CCC(=O)C1=O` (centres undefined): the Ki is greater than 100 µM on Acetylcholinesterase; greater than 100 µM on Liver carboxylesterase 1 [1]; greater than 100 µM on Cholinesterase; greater than 100 µM at Cocaine esterase; 15.7 µM at Liver carboxylesterase 1 [2].

Molecule `CN(C)c1ccc(C(=O)C(=O)c2ccc(N(C)C)cc2)cc1` displayed a Ki at Liver carboxylesterase 1 [2] of 2.15 µM.

`O=C1C(Cl)=C(Cl)C(=O)C(Cl)=C1Cl` [CHLORANIL]: the Ki on Acetylcholinesterase amounted to 0.163 µM; at Liver carboxylesterase 1 [1], 0.0839 µM; at Cholinesterase, 0.268 µM; on Liver carboxylesterase 1 [2] it was 0.0548 µM.

With `O=C1C(=O)C(Cl)=C(Cl)C(Cl)=C1Cl`, the Ki at Acetylcholinesterase was found to be 1.67 µM; at Liver carboxylesterase 1 [1], 5.44 µM; at Cholinesterase, 3.2 µM; on Cocaine esterase it was 0.875 µM; on Liver carboxylesterase 1 [2], 1.03 µM.

For the molecule `COc1ccc(C(=O)C(O)c2ccc(OC)cc2)cc1` (centres undefined), the Ki at Acetylcholinesterase was greater than 100 µM; at Liver carboxylesterase 1 [1] it was greater than 100 µM; at Cholinesterase it was greater than 100 µM; at Cocaine esterase it was greater than 100 µM; at Liver carboxylesterase 1 [2] it was 13.9 µM.

Consider `O=C1CCCCC1=O`, for which the Ki on Acetylcholinesterase, at Liver carboxylesterase 1 [1], at Cholinesterase, at Cocaine esterase and at Liver carboxylesterase 1 [2] was greater than 100 µM in each case.

Consider `O=C(CC(=O)c1ccccc1)c1ccccc1` [DIBENZOYLMETHANE], for which the Ki at Acetylcholinesterase is greater than 100 µM; on Liver carboxylesterase 1 [1] it was 26 µM; on Cholinesterase, greater than 100 µM; on Cocaine esterase it was greater than 100 µM; at Liver carboxylesterase 1 [2], 3.95 µM.

As to `O=C(c1ccccc1)c1ccccc1` [BENZOPHENONE], the Ki at Liver carboxylesterase 1 [1], on Cholinesterase, at Cocaine esterase and at Liver carboxylesterase 1 [2] was greater than 100 µM in each case.

As to `OC(c1ccccc1)C(O)c1ccccc1` (centres undefined), the Ki at Acetylcholinesterase, at Liver carboxylesterase 1 [1], at Cholinesterase, at Cocaine esterase and on Liver carboxylesterase 1 [2] was greater than 100 µM in each case.

Consider `CCCCC(=O)C(C)=O`, for which the Ki at Acetylcholinesterase was greater than 100 µM; at Liver carboxylesterase 1 [1], 16.9 µM; at Cholinesterase, greater than 100 µM; on Cocaine esterase it was greater than 100 µM; at Liver carboxylesterase 1 [2], greater than 100 µM.

`CC(=O)C(C)=O` [BUTANEDIONE]: the Ki at Acetylcholinesterase, at Liver carboxylesterase 1 [1], on Cholinesterase, on Cocaine esterase and on Liver carboxylesterase 1 [2] was greater than 100 µM in each case.

For `CC(=O)C(=O)c1ccccc1`, the Ki on Acetylcholinesterase is greater than 100 µM; at Liver carboxylesterase 1 [1] it was 5.27 µM; on Cholinesterase, greater than 100 µM; at Liver carboxylesterase 1 [2], 4.93 µM.

As for `CC(=O)CC(C)=O`, the Ki at Acetylcholinesterase, on Liver carboxylesterase 1 [1], on Cholinesterase, on Cocaine esterase and at Liver carboxylesterase 1 [2] was greater than 100 µM throughout.

Regarding `O=S(=O)(Cc1ccccc1)Cc1ccccc1`, the Ki at Acetylcholinesterase, at Liver carboxylesterase 1 [1], on Cholinesterase, at Cocaine esterase and at Liver carboxylesterase 1 [2] was greater than 100 µM throughout.

As to `CC(C)(C)C1=CC(=O)C(=O)C(C(C)(C)C)=C1`, the inhibition constant Ki on Acetylcholinesterase is greater than 100 µM; at Liver carboxylesterase 1 [1] it was 0.0886 µM; at Cholinesterase, greater than 100 µM; on Cocaine esterase, 1.35 µM; at Liver carboxylesterase 1 [2] it was 0.736 µM.

Regarding `COC(OC)(C(=O)c1ccccc1)c1ccccc1`, the Ki on Acetylcholinesterase is greater than 100 µM; at Liver carboxylesterase 1 [1], 15.3 µM; at Cholinesterase it was greater than 100 µM; at Cocaine esterase, greater than 100 µM; at Liver carboxylesterase 1 [2], greater than 100 µM.

Take `O=C(O)c1ccc(C(=O)c2ccccc2)cc1`: the inhibition constant Ki at Acetylcholinesterase, on Liver carboxylesterase 1 [1], on Cholinesterase, on Cocaine esterase and on Liver carboxylesterase 1 [2] was greater than 100 µM throughout.

`CC1NC(=O)C(=O)OC1C` (centres undefined): the Ki on Acetylcholinesterase, on Liver carboxylesterase 1 [1], at Cholinesterase, at Cocaine esterase and on Liver carboxylesterase 1 [2] was greater than 100 µM in each case.

Consider `O=C(c1ccccc1)C(O)c1ccccc1` (centres undefined) [BENZOIN], for which the Ki at Liver carboxylesterase 1 [2] was greater than 100 µM.
